The structures appear in SMILES notation. Values joined by “and” are separate entries in the source; they are usually repeats but may differ in a detail not shown here. Equal entries are not always repeated.

For data set [1], the system named is Human immunodeficiency virus 1. As to the kind of experiment: Antiviral activity against HIV1 RF infected in human CEM-SS cells assessed as cytoprotective effect by measuring cell viability at 0.78 to 50 uM by XTT assay relative to control. It counts as functional. The method, boiled down:
(§1)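 HIV-1 strain RF infection of CEM-SS cells. Samples dissolved at 10 mM in DMSO, tested at 2-fold dilutions from 50 µM down to 0.78 µM final, in duplicate. EC50 estimated by regression analysis.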

Data set [2] deals with Human immunodeficiency virus 1. Nature of the data set: Stabilization of HIV1 RT-RNase H by sypro-orange dye-based differential scanning fluorimetric analysis. Summed up:
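Thermal shift of HIV RT RNase H in 20 mM HEPES pH 7.5, 10 mM MgCl2, 100 mM NaCl with Sypro Orange at 1:2000. 1 µL of 1 mM compound in DMSO added to 49 µL of this buffer. Heated 30 to 80 °C in 0.2 °C steps, read at ex 483 / em 568 nm. ΔTm determined, duplicate runs.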

A short description of data set [3]: (§2) Cytotoxicity against human CEM-SS cells assessed as reduction in cell viability by XTT assay. The conditions noted are these: CEM-SS cells. It counts as cell-based. The method, boiled down:
(§3)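 Uninfected CEM-SS cells in the same plate as the HIV-1 RF infection assay. Compounds tested at 2-fold dilutions from 50 µM to 0.78 µM final, in duplicate. CC50 estimated by regression analysis.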
For orientation: Tetrazolium assays rely on reduction of a dye to a coloured formazan, in cell work by metabolically active cells.

Data set [4] concerns CEM-SS. Described as §2. It counts as cell-based. The settings on record: cem-ss. Summed up:
as §3

Data set [5] can be described thus: Inhibition of HIV1 RT-RNase H activity using 18-nucleotide 3'-fluorescein-labeled RNA/5'-dabsyl-labeled DNA hybrid after 10 mins by FRET assay. Also on record: species or system Human immunodeficiency virus 1.
Data set [6] concerns Human immunodeficiency virus 1. As to the kind of experiment: Antiviral activity against HIV1 RF infected in human CEM-SS cells assessed as cytoprotective effect by measuring increase in cell viability by XTT assay. The format is functional, cell-based. Summed up:
as §1

The ΔTm is the shift of the melting midpoint relative to a reference. As a reminder, the CC50 is the concentration that lowers cell viability or growth by half. The term IC50 denotes the concentration that gives 50% inhibition. Low readings indicate greater potency, high ones weaker potency. With `Cc1cc(O)c(=O)c(O)cc1-c1ccc(C(F)(F)F)cc1`, the Activity in data set [1] is less than 35%. For the same molecule, in data set [2], the ΔTm is 0.2 °C and 0.9 °C. Besides, the CC50 was in the range of 2300 to 7100 nM in data set [3] and 2200 to 6700 nM in data set [4]. In addition, the IC50 in data set [5] was 800 nM and 1100 nM.
For orientation: EC50 means the midpoint of the concentration-response curve. On to `COC(=O)c1cc(O)c(=O)c(O)cc1C`, for which the ΔTm in data set [2] was 2.9 °C and 2.7 °C. Besides, the CC50 in data set [4] was 5400 to 11000 nM and 15000 nM. Besides, the 50% effective concentration (EC50) in data set [6] was 2200 to 4200 nM and 7200 to 7700 nM. In addition, in data set [5], the IC50 was 440 nM and 160 nM.
Take `Cc1cc(O)c(=O)c(O)cc1-c1ccccc1`: the Activity in data set [1] was less than 35%. Besides, the ΔTm in data set [2] was 2.2 °C and 1.5 °C. Further, the CC50 in data set [4] was 5600 to 7000 nM and 2500 to 3700 nM. Besides, the IC50 in data set [5] is 250 nM and 390 nM.
As for `CCOC(=O)c1cc(O)c(=O)c(O)cc1C`, the Activity in data set [1] is less than 50%. Moreover, in data set [2], the ΔTm was 2.9 °C and 2.4 °C. Also, the 50% cytotoxic concentration (CC50) in data set [4] is 8500 to 9700 nM and 22000 nM. Besides, in data set [6] (Human immunodeficiency virus 1, RF, CEM-SS), the EC50 was 4800 to 5100 nM. In data set [5], the IC50 was 540 nM and 250 nM.
In the case of `Cc1cc(O)c(=O)c(O)cc1C(=O)C1CCCCC1`, the Activity in data set [1] is listed as less than 35%. For the same molecule, the shift in melting temperature (ΔTm) in data set [2] was 2 °C and 2.4 °C. In addition, the CC50 in data set [3] was 2300 to 3100 nM; in data set [4], 2700 to 7000 nM. Further, the IC50 in data set [5] was 520 nM and 210 nM.
As to `Cc1cc(O)c(=O)c(O)cc1C(=O)c1ccc(-c2ccccc2)cc1`, the Activity in data set [1] is less than 35%. For the same molecule, the ΔTm in data set [2] was 1.7 °C and 1.9 °C. The results for the CC50 in data set [3] and in data set [4] were 140 to 970 nM and 100 to 830 nM, respectively. The IC50 in data set [5] is 1000 nM and 590 nM.
For the molecule `Cc1cc(O)c(=O)c(O)cc1C(=O)c1ccccc1`, the Activity in data set [1] is recorded as less than 35%. Also, in data set [2], the ΔTm is 2.5 °C and 2.9 °C. Moreover, the half-maximal cytotoxic concentration (CC50) in data set [4] was 2600 to 8800 nM and 7200 to 8800 nM. The IC50 in data set [5] was 320 nM and 220 nM.
In the case of `CC(=O)c1cc(O)c(=O)c(O)cc1C`, the ΔTm in data set [2] was 2.3 °C and 2.9 °C. Moreover, the 50% cytotoxic concentration (CC50) in data set [4] is 7700 to 24000 nM and 20000 to 21000 nM. In data set [6], the EC50 is 2800 to 5200 nM and 6500 to 7300 nM. In data set [5], the IC50 was 570 nM and 290 nM.
`Cc1cc(O)c(=O)c(O)cc1-c1cccc2ccccc12`: the Activity in data set [1] was less than 35%. In addition, in data set [2], the ΔTm is 1 °C and 1.5 °C. The CC50 in data set [3] was 2100 to 5400 nM; in data set [4], 3300 to 6700 nM. Moreover, the IC50 in data set [5] was 560 nM and 260 nM.

The record behind these values is ChEMBL document CHEMBL3992483, “Traceless Solid-Phase α-Hydroxytropolone Synthesis” (Medchemcomm, 2016).
